Source: ChEMBL document CHEMBL3244382, “Structural requirements for antileukemic activity among the naturally occurring and semisynthetic maytansinoids” (J Med Chem, 1978)
Converted amounts (≈) assume the structure as drawn. The source made the active and inactive calls.

Experiments:
[1] = test system: Mus musculus; test: Toxicity in PS mouse allografted with mouse P388 cells assessed as survival at 0.4 ug/kg after 4 days; type: organism-based; conditions: in vivo, 0.0004 mg/kg, 96 h
In short: (§1)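 PS (P388) leukemic mice, six started per dose group. Toxicity scored as survivors on the toxicity day over the number of mice started. The toxicity day is normally 4 days after the first injection.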

[2] = test system: Mus musculus; test: Toxicity in PS mouse allografted with mouse P388 cells assessed as change in body weight at 0.4 ug/kg relative to control; type: organism-based; conditions: in vivo, 0.0004 mg/kg
In short: (§2)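 PS (P388 leukemia) mice, six per dose group. Toxicity read as the difference in grams between the weights of treated and control animals.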

[3] = test system: Mus musculus; test: Toxicity in PS mouse allografted with mouse P388 cells assessed as change in body weight at 0.8 ug/kg relative to control; type: organism-based; conditions: in vivo, 0.0008 mg/kg; in short: as §2
[4] = test system: P388; test: Antitumor activity against mouse P388 cells allografted in PS mouse assessed as median survival time at 0.2 ug/kg relative to control; type: functional
In short: (§3)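 P388 leukemia (PS) in mice, six mice started per dose group. Read-out is T/C: median survival time of the treated group divided by that of the untreated control group, expressed as a percent. The NIH protocol counts a compound as active when T/C > 125%.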

[5] = test system: P388; test: Antitumor activity against mouse P388 cells allografted in PS mouse assessed as median survival time at 50 ug/kg relative to control; type: functional; in short: as §3
[6] = test system: Mus musculus; test: Toxicity in PS mouse allografted with mouse P388 cells assessed as survival at 25 ug/kg after 4 days; type: organism-based; conditions: in vivo, 0.025 mg/kg, 96 h; in short: as §1
[7] = test system: Mus musculus; test: Toxicity in PS mouse allografted with mouse P388 cells assessed as change in body weight at 6.3 ug/kg relative to control; type: organism-based; conditions: in vivo, 0.0063 mg/kg
In short: (§4)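 P388 (PS) leukemia in mice, 6 mice per dose group. Weight change is the difference in grams between treated and control animals. Survivors are recorded on toxicity day, normally 4 days after the first injection.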

[8] = test system: P388; test: Antitumor activity against mouse P388 cells allografted in PS mouse assessed as median survival time at 0.4 ug/kg relative to control; type: functional; in short: as §3
[9] = test system: Mus musculus; test: Toxicity in PS mouse allografted with mouse P388 cells assessed as change in body weight at 50 ug/kg relative to control; type: organism-based; conditions: in vivo, 0.05 mg/kg; in short: as §4
[10] = test system: P388; test: Antitumor activity against mouse P388 cells allografted in PS mouse assessed as median survival time at 6.3 ug/kg relative to control; type: functional; in short: as §3
[11] = test system: P388; test: Antitumor activity against mouse P388 cells allografted in PS mouse assessed as median survival time at 25 ug/kg relative to control; type: functional; in short: as §3
[12] = test system: P388; test: Antitumor activity against mouse P388 cells allografted in PS mouse assessed as median survival time at 12.5 ug/kg relative to control; type: functional; in short: as §3
[13] = test system: Mus musculus; test: Toxicity in PS mouse allografted with mouse P388 cells assessed as survival at 6.3 ug/kg after 4 days; type: organism-based; conditions: in vivo, 0.0063 mg/kg, 96 h; in short: as §1
[14] = test system: Mus musculus; test: Toxicity in PS mouse allografted with mouse P388 cells assessed as change in body weight at 3.1 ug/kg relative to control; type: organism-based; conditions: in vivo, 0.0031 mg/kg; in short: as §4
[15] = test system: Mus musculus; test: Toxicity in PS mouse allografted with mouse P388 cells assessed as survival at 0.8 ug/kg after 4 days; type: organism-based; conditions: in vivo, 0.0008 mg/kg, 96 h; in short: as §1
[16] = target: Tubulin (Homo sapiens) (UniProt P68371+Q9H4B7+P0DPH7+P68366+Q13509+Q71U36+P04350+Q3ZCM7+P07437+P68363+Q9BQE3+Q6PEY2+Q13885+Q9BVA1+Q9BUF5); test: Inhibition of brain tubulin polymerization (unknown origin) at 37 degC by spectrophotometry
[17] = test system: Mus musculus; test: Toxicity in PS mouse allografted with mouse P388 cells assessed as survival at 12.5 ug/kg after 4 days; type: organism-based; conditions: in vivo, 0.0125 mg/kg, 96 h; in short: as §1
[18] = test system: Mus musculus; test: Toxicity in PS mouse allografted with mouse P388 cells assessed as change in body weight at 0.2 ug/kg relative to control; type: organism-based; conditions: in vivo, 0.0002 mg/kg; in short: as §2
[19] = test system: KB; test: Cytotoxicity against human KB cells; type: functional; conditions: read-out: ED50 (the source's name)
[20] = test system: Mus musculus; test: Toxicity in PS mouse allografted with mouse P388 cells assessed as change in body weight at 25 ug/kg relative to control; type: organism-based; conditions: in vivo, 0.025 mg/kg; in short: as §4
[21] = test system: Mus musculus; test: Toxicity in PS mouse allografted with mouse P388 cells assessed as change in body weight at 1.1 ug/kg relative to control; type: organism-based; conditions: in vivo, 0.0011 mg/kg; in short: as §4
[22] = test system: Mus musculus; test: Toxicity in PS mouse allografted with mouse P388 cells assessed as change in body weight at 12.5 ug/kg relative to control; type: organism-based; conditions: in vivo, 0.0125 mg/kg; in short: as §4
[23] = test system: P388; test: Antitumor activity against mouse P388 cells allografted in PS mouse assessed as median survival time at 100 ug/kg relative to control; type: functional; in short: as §3
[24] = test system: P388; test: Antitumor activity against mouse P388 cells allografted in PS mouse assessed as median survival time at 3.1 ug/kg relative to control; type: functional; in short: as §3
[25] = test system: Mus musculus; test: Toxicity in PS mouse allografted with mouse P388 cells assessed as survival at 0.2 ug/kg after 4 days; type: organism-based; conditions: in vivo, 0.0002 mg/kg, 96 h; in short: as §1
[26] = test system: P388; test: Antitumor activity against mouse P388 cells allografted in PS mouse assessed as median survival time at 0.8 ug/kg relative to control; type: functional; in short: as §3
[27] = test system: Mus musculus; test: Toxicity in PS mouse allografted with mouse P388 cells assessed as survival at 3.1 ug/kg after 4 days; type: organism-based; conditions: in vivo, 0.0031 mg/kg, 96 h; in short: as §1
[28] = test system: P388; test: Antitumor activity against mouse P388 cells allografted in PS mouse assessed as median survival time at 1.1 ug/kg relative to control; type: functional; in short: as §3
[29] = test system: Paracentrotus lividus; test: Antimitotic activity against sea urchin eggs assessed as drug level causing inhibition of mitosis; type: functional; conditions: Egg
[30] = test system: Mus musculus; test: Toxicity in PS mouse allografted with mouse P388 cells assessed as survival at 100 ug/kg after 4 days; type: organism-based; conditions: in vivo, 0.1 mg/kg, 96 h; in short: as §1
[31] = test system: Mus musculus; test: Toxicity in PS mouse allografted with mouse P388 cells assessed as change in body weight at 100 ug/kg relative to control; type: organism-based; conditions: in vivo, 0.1 mg/kg; in short: as §4
[32] = test system: Mus musculus; test: Toxicity in PS mouse allografted with mouse P388 cells assessed as survival at 50 ug/kg after 4 days; type: organism-based; conditions: in vivo, 0.05 mg/kg, 96 h; in short: as §1
[33] = test system: Mus musculus; test: Toxicity in PS mouse allografted with mouse P388 cells assessed as survival at 1.1 ug/kg after 4 days; type: organism-based; conditions: in vivo, 0.0011 mg/kg, 96 h; in short: as §1
[34] = test system: Mus musculus; test: Toxicity in PS mouse allografted with mouse P388 cells assessed as survival at 200 ug/kg after 4 days; type: organism-based; conditions: in vivo, 0.2 mg/kg, 96 h; in short: as §1
[35] = test system: Mus musculus; test: Toxicity in PS mouse allografted with mouse P388 cells assessed as survival at 1.8 ug/kg after 4 days; type: organism-based; conditions: in vivo, 0.0018 mg/kg, 96 h; in short: as §1
[36] = test system: P388; test: Antitumor activity against mouse P388 cells allografted in PS mouse assessed as median survival time at 200 ug/kg relative to control; type: functional; in short: as §3
[37] = test system: Mus musculus; test: Toxicity in PS mouse allografted with mouse P388 cells assessed as survival at 0.9 ug/kg after 4 days; type: organism-based; conditions: in vivo, 0.0009 mg/kg, 96 h; in short: as §1
[38] = test system: P388; test: Antitumor activity against mouse P388 cells allografted in PS mouse assessed as median survival time at 6.2 ug/kg relative to control; type: functional; in short: as §3
[39] = test system: Mus musculus; test: Toxicity in PS mouse allografted with mouse P388 cells assessed as survival at 6.2 ug/kg after 4 days; type: organism-based; conditions: in vivo, 0.0062 mg/kg, 96 h; in short: as §1
[40] = test system: Mus musculus; test: Toxicity in PS mouse allografted with mouse P388 cells assessed as change in body weight at 0.9 ug/kg relative to control; type: organism-based; conditions: in vivo, 0.0009 mg/kg; in short: as §4
[41] = test system: Mus musculus; test: Toxicity in PS mouse allografted with mouse P388 cells assessed as change in body weight at 1.8 ug/kg relative to control; type: organism-based; conditions: in vivo, 0.0018 mg/kg; in short: as §4
[42] = test system: P388; test: Antitumor activity against mouse P388 cells allografted in PS mouse assessed as median survival time at 0.9 ug/kg relative to control; type: functional; in short: as §3
[43] = test system: Mus musculus; test: Toxicity in PS mouse allografted with mouse P388 cells assessed as change in body weight at 6.2 ug/kg relative to control; type: organism-based; conditions: in vivo, 0.0062 mg/kg; in short: as §4
[44] = test system: Mus musculus; test: Toxicity in PS mouse allografted with mouse P388 cells assessed as change in body weight at 200 ug/kg relative to control; type: organism-based; conditions: in vivo, 0.2 mg/kg; in short: as §4
[45] = test system: P388; test: Antitumor activity against mouse P388 cells allografted in PS mouse assessed as median survival time at 1.8 ug/kg relative to control; type: functional; in short: as §3

COc1cc2cc(c1Cl)N(C)C(=O)/C=C/[C@]1(C)O[C@H]1[C@H](C)[C@@H]1C[C@@](O)(NC(=O)O1)[C@H](OC)/C=C/C=C(\C)C2
Activity [1]: Non-toxic | Activity [2]: 2.5 g | Activity [3]: 2.8 g | T/C [4]: 90% | T/C [5]: <80% | Activity [6]: Non-toxic | Activity [7]: 0.3 g | T/C [8]: 90% | Activity [9]: 2.6 g | T/C [10]: <80% | T/C [11]: <80% | T/C [12]: <80% | Activity [13]: Non-toxic | Activity [14]: 0.4 g | Activity [15]: Non-toxic | inhibition [16]: Active | Activity [17]: Non-toxic | Activity [18]: 2.1 g | EC50 [19]: 0.025 µg/mL (≈ 0.0457 µM) | Activity [20]: 1.7 g | Activity [21]: 2 g | Activity [22]: 1 g | T/C [23]: 110% | T/C [24]: 90% | Activity [25]: Non-toxic | T/C [26]: 90% | Activity [27]: Non-toxic | T/C [28]: 90% | Activity [29]: 1 µM | Activity [30]: Non-toxic | Activity [31]: 1 g | Activity [32]: Non-toxic | Activity [33]: Non-toxic

COc1cc2cc(c1Cl)N(C)C(=O)C[C@H](OC(=O)CBr)[C@]1(C)O[C@H]1[C@H](C)[C@@H]1C[C@@](O)(NC(=O)O1)[C@H](OC)/C=C/C=C(\C)C2
T/C [5]: 189% | Activity [34]: Toxic | Activity [6]: Non-toxic | Activity [9]: -0.3 g | T/C [11]: 162% | T/C [12]: 153% | Activity [35]: Non-toxic | T/C [36]: < 80% | Activity [14]: -0.2 g | Activity [37]: Non-toxic | T/C [38]: 146% | Activity [39]: Non-toxic | inhibition [16]: Active | Activity [40]: -0.4 g | Activity [17]: Non-toxic | Activity [41]: -0.6 g | EC50 [19]: 0.00044 µg/mL (≈ 0.000641 µM) | Activity [20]: -0.5 g | T/C [42]: 129% | Activity [22]: -0.3 g | T/C [23]: 232% | Activity [43]: 0.2 g | T/C [24]: 130% | Activity [27]: Non-toxic | Activity [44]: -2.5 g | Activity [29]: 1 ×10⁻⁸ mol/L | Activity [30]: Non-toxic | Activity [31]: -1.3 g | Activity [32]: Non-toxic | T/C [45]: 131%
